IC50 data for 1 molecule are collected here from BindingDB's records for doi:10.1021/jm030110r (Pharmaceutical Research Institute, 2003).

This assay deals with Proto-oncogene tyrosine-protein kinase Src (Rattus norvegicus, UniProt Q9WUD9). As to the kind of experiment: Inhibition of v-Src tyrosine kinase autophosphorylation in SR3Y1 cells after 15 hr. The procedure, abridged:
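SR-3Y1 cells exposed to drug 15 h, lysed on ice 20 min in Tris pH 7.5 RIPA-type buffer with protease inhibitors and 1 mM vanadate. Equal-protein lysates run on SDS-PAGE, blotted with anti-phosphotyrosine antibody, HRP secondary, ECL detection. IC50 = concentration halving tyrosine phosphorylation.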

Sequence of Proto-oncogene tyrosine-protein kinase Src (Q9WUD9 2-536 limits assumed): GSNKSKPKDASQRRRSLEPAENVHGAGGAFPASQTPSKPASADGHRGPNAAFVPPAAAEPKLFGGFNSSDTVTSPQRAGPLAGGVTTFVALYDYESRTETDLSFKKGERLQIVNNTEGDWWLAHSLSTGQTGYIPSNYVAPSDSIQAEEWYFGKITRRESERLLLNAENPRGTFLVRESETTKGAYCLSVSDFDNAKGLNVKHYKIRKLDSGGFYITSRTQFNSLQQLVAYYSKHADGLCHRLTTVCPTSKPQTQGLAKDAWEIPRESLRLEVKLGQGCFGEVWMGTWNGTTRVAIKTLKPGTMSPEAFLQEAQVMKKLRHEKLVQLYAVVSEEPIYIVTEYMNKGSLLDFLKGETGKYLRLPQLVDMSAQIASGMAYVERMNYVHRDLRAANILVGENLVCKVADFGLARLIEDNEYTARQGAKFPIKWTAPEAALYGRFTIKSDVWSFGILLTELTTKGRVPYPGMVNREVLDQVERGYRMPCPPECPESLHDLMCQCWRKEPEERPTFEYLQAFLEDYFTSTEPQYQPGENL

For the molecule `C[C@@H]1C[C@H]2O[C@@H]2\C=C/C=C/C(=N\OCC(=O)N2CCN(C)CC2)Cc2c(Cl)c(O)cc(O)c2C(=O)O1` [16-Chloro-17,19-dihydroxy-4-methyl-3,7-dioxa-tricyclo[13.4.0.0*6,8*]nonadeca-1(19),9,11,15,17-pentaene-2,13-dione 13-{O-[2-(4-methyl-piperazin-1-yl)-2-oxo-ethyl]-oxime}], the IC50 came out at 13 nM.
